Calls of active or inactive are those of the source. No cut-off for these calls is given here.
What was measured:
[1] = Antioxidant activity against beta-carotene assessed as inhibition of bleaching at 10 ug; type: functional
Outline: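 Silica gel 60 F254 TLC plates developed in petroleum ether–EtOAc (1:2), then dried and sprayed with 0.05% β-carotene in CHCl3. Plates were kept under UV 254 nm until the background discolored. Inhibition of bleaching was read on the plate.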

[2] = system: Cladosporium cucumerinum; assay: Antifungal activity against Cladosporium cucumerinum at 20 ug; type: functional, organism-based
[3] = DPPH radical scavenging activity at 10 ug by TLC autographic assay; type: functional
Outline: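 TLC autography on silica gel 60 F254 plates developed in petroleum ether–EtOAc (1:2), dried, then sprayed with 0.2% DPPH in MeOH. Plates were read 30 min after spraying; active zones show as yellow spots on a purple background.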

[4] = DPPH radical scavenging activity at 10 ug by TLC autographic assay
[5] = system: Cladosporium cucumerinum; assay: Antifungal activity against Cladosporium cucumerinum at 40 ug; type: functional, organism-based
[6] = system: Cladosporium cucumerinum; assay: Antifungal activity against Cladosporium cucumerinum at 10 ug; type: functional, organism-based

Structure (SMILES): COc1cc([C@@H]2OC[C@@H]3[C@H]2CO[C@@H]3c2ccc(OC)c(OC)c2)ccc1O
- Activity [1]: Active
- Activity [2]: Active
- Activity [3]: Active

Structure (SMILES): C/C(=C/CC/C(C)=C/CCC1(C)CCc2cc(O)cc(C)c2O1)C(=O)O (centres undefined)
- Activity [1]: Active
- Activity [4]: Active
- Activity [5]: Active
- Activity [3]: Active

Structure (SMILES): COc1ccc([C@H]2OC[C@@H]3[C@H]2CO[C@H]3c2ccc(OC)c(OC)c2)cc1OC
- Activity [1]: Active
- Activity [2]: Active
- Activity [3]: Active

Structure (SMILES): Clc1ccc(COC(Cn2ccnc2)c2ccc(Cl)cc2Cl)c(Cl)c1 (centres undefined)
- Activity [6]: Active

Structure (SMILES): COc1ccc([C@@H]2OC[C@@H]3[C@H]2CO[C@H]3c2ccc(OC)c(OC)c2)cc1OC
- Activity [1]: Active
- Activity [2]: Active
- Activity [3]: Active

From ChEMBL document CHEMBL1151323, “Use of on-flow LC/1H NMR for the study of an antioxidant fraction from Orophea enneandra and isolation of a polyacetylene, lignans, and a tocopherol derivative” (J Nat Prod, 1998)
